Published values gathered from unrelated publications.
Compare with care: the assays were run in different laboratories.
Target: Death-associated protein kinase 1 (DAPK1, Homo sapiens, UniProt P53355)

`Cc1cnc(NC2CCOCC2)nc1-n1cnc(C(=O)NC(CN)c2cc(F)cc(Cl)c2)c1` (stereo not shown) gave a remaining activity of 96% (enzyme activity; inhibitor; radiometric; 1 µM).
For `O=C(Nc1cnn(-c2csc(C(=O)NC3COC3)c2)c1)Nc1c(F)cccc1Cl`, the remaining activity was 98.9% (enzyme activity; inhibitor; 5 µM).
`Cc1ccc(NC(=O)c2ccc(C)c(C(F)(F)F)c2)cc1C#Cc1nn(C2CCC(O)CC2)c2ncnc(N)c12` (stereo not shown) gave a remaining signal of 97% (cell-free assay; 10 µM).
The remaining binding of `Cc1noc([C@H]2C[C@@H](c3ccc(C(F)(F)F)cc3)CN(C(=O)N3CCS(=O)(=O)C3)C2)n1` is reported as 100% (cell-free assay; competition with immobilised ligand; 1 µM).
With `FC(F)(F)Oc1cccc(-c2cnc3ccc(-c4ccncc4)nn23)c1` the activity vs control was 101% (enzyme activity; inhibitor; radiometric; 1 µM).
With `CCCOc1ccc(OC)c(F)c1C(=O)c1ccc(C(=O)N[C@@H]2CNC[C@H]2NC(=O)c2ccc3[nH]ncc3c2)cc1` the remaining activity was 81% (enzyme activity; inhibitor; 10 µM).
With `C[S+]([O-])c1ccc(-c2nc(-c3ccncc3)c(-c3ccc(F)cc3)[nH]2)cc1` (stereo not shown) the remaining signal was 90.3% (cell-free assay; 0.5 µM).
With `CC(C)(C)c1nc(-c2cccc(NS(=O)(=O)c3c(F)cccc3F)c2F)c(-c2ccnc(N)n2)s1` the remaining activity was 75% (enzyme activity; inhibitor; radiometric; 1 µM).
With `N#CCCc1ccc2c(c1)-c1[nH]c3ccc([N+](=O)[O-])cc3c1CC(=O)N2` the remaining signal was 96.5% (cell-free assay; 0.5 µM).
The remaining binding of `CCCCN(CCCC)C(=O)CN1C[C@H](c2cc(OC)c3c(c2)OCO3)[C@@H](C(=O)O)[C@@H]1CC(C)(C)CCC` is reported as 100% (cell-free assay; competition with immobilised ligand; 1 µM).
With `Cc1ncc([N+](=O)[O-])n1C(=NO)c1ccccc1C(F)(F)F` the inhibition was 16.5% (enzyme activity; inhibitor; 10 µM).
For `CN(C)C1CCN(CC#Cc2nn(C3CCCC3)c3nc(NCc4ccccc4)ncc23)C1` (stereo not shown), the inhibition was 1% (enzyme activity; inhibitor; FRET; 0.1 µM).
`COc1cc(Nc2cnc(C#N)c(O[C@H](C)CN(C)C)n2)ncc1-c1cnn(C)c1` gave a remaining activity of 98% (enzyme activity; inhibitor; radiometric; 10 µM).
For `C[C@@H]1CN(c2cc(-c3nn(C)c4ccc(OC5(C)CC5)cc34)ncn2)C[C@H](C)O1`, the remaining binding was 100% (cell-free assay; competition with immobilised ligand; 1 µM).
With `CNC(=O)c1cc(Oc2ccc(NC(=O)Nc3ccc(Cl)c(C(F)(F)F)c3)cc2)ccn1` the inhibition was 16% (enzyme activity; inhibitor; 0.3 µM).
`CC(=O)Nc1c(C(C)=O)c(=O)n(C)c2nc(-c3ccc(Cl)cc3Cl)c(-c3ccc(Cl)cc3)cc12` has a remaining binding of 100% (cell-free assay; competition with immobilised ligand; 1 µM).
`Cn1c(=O)n(-c2ccc(C(C)(C)C#N)cc2)c2c3cc(-c4cnc5ccccc5c4)ccc3ncc21` gave a remaining activity of 107% (enzyme activity; inhibitor; 10 µM).
`C[C@@]1(Cc2ccc(C#N)cc2)C(=O)N(c2cc(Cl)cc(Cl)c2)c2ncc(C(=O)NC3(c4nc(C5CCC5)no4)CC3)n21` has a remaining binding of 100% (cell-free assay; competition with immobilised ligand; 1 µM).
`Cc1ccc(Nc2nccc(N(C)c3ccc4c(C)n(C)nc4c3)n2)cc1S(N)(=O)=O` gave an inhibition of 16% (enzyme activity; inhibitor; 0.3 µM).
`O=C1NC(=O)c2cc(Nc3ccc(F)cc3)c(Nc3ccc(F)cc3)cc21` has a remaining signal of 81.3% (cell-free assay; 0.5 µM).
`CS(=O)(=O)N1CCCC(NC(=O)[C@H](CCC2CCCCC2)NC(=O)c2ccc(CNc3ncnc4c3nnn4-c3ccccc3)cc2)C1` (stereo partly shown) has a remaining binding of 92% (cell-free assay; competition with immobilised ligand; 0.1 µM).
With `CCN(CC)c1ccc(C2=NNC(=O)CC2C)cc1[N+](=O)[O-]` (stereo not shown) the remaining activity was 105% (enzyme activity; inhibitor; 10 µM).
The remaining binding of `COc1cc(-c2cn(C3CCc4ccccc4N(CC(F)(F)F)C3=O)nn2)ccc1-n1ccc(C)n1` (stereo not shown) is reported as 79% (cell-free assay; competition with immobilised ligand; 1 µM).
`Cc1ccc(C(=O)Nc2ccc(CN3CCN(C)CC3)c(C(F)(F)F)c2)cc1C#Cc1cnc2cccnn12` has a remaining activity of 95% (enzyme activity; inhibitor; 23.5 nM).
With `CCC(=O)N[C@H]1CC[C@@H](C(=O)N(C)c2ccc(-c3nc4ccccc4o3)cc2)C1` the remaining binding was 96% (cell-free assay; competition with immobilised ligand; 1 µM).
`Nc1nc(Nc2ccc(S(N)(=O)=O)cc2)nn1C(=O)c1c(F)cccc1F` has a remaining signal of 93.8% (cell-free assay; 0.5 µM).
For `CN1CC(Oc2cnc(C#N)cc2-c2ccn3nc(NC(=O)C4CC4)cc3c2)C1`, the inhibition was 1% (enzyme activity; inhibitor; 1 µM).
With `CCCS(=O)(=O)Nc1ccc(F)c(C(=O)c2c[nH]c3ncc(-c4ccc(Cl)cc4)cc23)c1F` the inhibition was under 10% (enzyme activity; inhibitor; 1 µM).
